Results as given in ChEMBL document CHEMBL2034829, “Truncated phosphonated C-1'-branched N,O-nucleosides: a new class of antiviral agents” (Bioorg Med Chem, 2012).
pIC50: −log10 of the molar value. Activity calls are given as the source filed them. No cut-off for these calls is given here.

Columns and labels:
[1] = system: Human immunodeficiency virus 1; experiment: Antiviral activity against HIV1 infected in CEM cells after 72 hrs by GFP reporter gene assay; assay type: functional, organism-based; details: for Activity: CCRF-CEM; for pIC50: Human immunodeficiency virus 1, CCRF-CEM
How it was run: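 CEM T cells carrying an HIV-1 LTR-driven GFP plasmid; 5 × 10^5 cells infected 2 h in 100 µl with supernatant of chronically HIV-infected H9 cells (20 ng/mL p24 equivalent) with compounds at 1000, 100, 10, 1 µM; medium then added, 72 h culture; inhibition scored by GFP expression; IC50 = concentration inhibiting 50% infection; zidovudine internal positive control.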

[2] = system: Human T-cell leukemia virus type I; experiment: Antiviral activity against HTLV1 infected in PBMC assessed as decrease in viral core protein p19 production; assay type: functional, organism-based
How it was run: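 PBMC co-cultivated with a chronically HTLV-1-infected cell line, with test compounds present; infection measured as production of viral core protein p19.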

[3] = Cytotoxicity against human MOLT3 cells by MTS assay; assay type: cell-based; details: MOLT-3 cells
How it was run: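 MOLT-3 cells (1 × 10^4) seeded with or without compounds at 1000 to 1 µM. Metabolic activity read colorimetrically as MTS formazan formation. CC50 is the concentration giving 50% inhibition of metabolic activity.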

[4] = Selectivity index, ratio of CC50 for human MOLT3 cells to IC50 for HIV1; assay type: functional, MOLT-3
How it was run: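 SI = CC50/IC50. CC50 from MTS formazan colorimetric assay: 1 × 10^4 MOLT-3 cells with or without compounds at 1000 to 1 µM, concentration reducing metabolic activity 50%. IC50 from CEM-GFP HIV-1 infection (2 h exposure with compounds at 1000–1 µM, 72 h culture, GFP read-out).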

[5] = Ratio of compound CC50 to AZT CC50 for human MOLT3 cells; assay type: cell-based; details: MOLT-3 cells
[6] = system: Human immunodeficiency virus 1; experiment: Ratio of AZT IC50 to compound IC50 for HIV1; assay type: functional

**Q.** With `CCOC(=O)[C@]1(n2ccc(=O)[nH]c2=O)C[C@H](P(=O)(OCC)OCC)N(C)O1` (relative stereo) as the compound, how does the Activity [1] read?
**A.** inactive

**Q.** And the Activity [2]?
**A.** inactive

**Q.** With `CCOC(=O)[C@@]1(n2ccc(NC(C)=O)nc2=O)C[C@H](P(=O)(OCC)OCC)N(C)O1` (racemic) as the compound, how does the pIC50 [1] read?
**A.** < 3.00

**Q.** And the Activity [2]?
**A.** inactive

**Q.** And the CC50 [3]?
**A.** > 1000 µM

**Q.** With `Cc1cn([C@H]2C[C@H](N=[N+]=[N-])[C@@H](CO)O2)c(=O)[nH]c1=O` [ZIDOVUDINE] as the compound, how does the pIC50 [1] read?
**A.** 5.11

**Q.** What about the CC50 [3] of the same compound?
**A.** 12.1 µM

**Q.** And the “Ratio CC50/IC50” value [4]?
**A.** 1.57

**Q.** Which Activity [1] does the source give for `CCOC(=O)[C@]1(n2ccc(NC(C)=O)nc2=O)C[C@H](P(=O)(OCC)OCC)N(C)O1` (racemic) here?
**A.** inactive

**Q.** And the Activity [2]?
**A.** inactive

**Q.** With `CCOC(=O)[C@@]1(n2ccc(=O)[nH]c2=O)C[C@H](P(=O)(OCC)OCC)N(C)O1` (racemic) as the compound, how does the pIC50 [1] read?
**A.** 3.88

**Q.** What about the Activity [2] of the same compound?
**A.** inactive

**Q.** What about the CC50 [3] of the same compound?
**A.** > 1000 µM

**Q.** What about the “Ratio CC50/IC50” value [4] of the same compound?
**A.** 7.57

**Q.** And the selectivity ratio [5]?
**A.** 83

**Q.** What about the “Ratio IC50” value [6] of the same compound?
**A.** 28

**Q.** With `CCOC(=O)[C@]1(n2cc(C)c(=O)[nH]c2=O)C[C@H](P(=O)(OCC)OCC)N(C)O1` (racemic) as the compound, how does the Activity [1] read?
**A.** inactive

**Q.** What about the Activity [2] of the same compound?
**A.** inactive

**Q.** Which results are given for `CCOC(=O)[C@@]1(n2ccc(N)nc2=O)C[C@H](P(=O)(OCC)OCC)N(C)O1` (racemic)?
**A.** pIC50 [1]: 3.74; Activity [2]: inactive; CC50 [3]: > 1000 µM; Ratio CC50/IC50 [4]: 7.02

**Q.** What does the source list for `CCOC(=O)[C@@]1(n2cc(C)c(=O)[nH]c2=O)C[C@H](P(=O)(OCC)OCC)N(C)O1` (racemic)?
**A.** pIC50 [1]: < 3.00; Activity [2]: inactive; CC50 [3]: > 1000 µM

**Q.** With `CCOC(=O)[C@@]1(n2cc(F)c(=O)[nH]c2=O)C[C@H](P(=O)(OCC)OCC)N(C)O1` (racemic) as the compound, how does the pIC50 [1] read?
**A.** 3.66

**Q.** And the Activity [2]?
**A.** inactive

**Q.** What about the CC50 [3] of the same compound?
**A.** > 1000 µM

**Q.** And the “Ratio CC50/IC50” value [4]?
**A.** 4.5

**Q.** What about the selectivity ratio [5] of the same compound?
**A.** 83

**Q.** What about the “Ratio IC50” value [6] of the same compound?
**A.** 28

**Q.** For `CCOC(=O)[C@]1(n2cc(F)c(=O)[nH]c2=O)C[C@H](P(=O)(OCC)OCC)N(C)O1` (racemic), which Activity [1] is on record?
**A.** inactive

**Q.** What about the Activity [2] of the same compound?
**A.** inactive
